Assay outcomes from PubChem BioAssay.
Most compounds without a hit are left out; they make up all but 1.3% or so of the library.
SKN-1 block: inhibitors of C. elegans SKN-1 | C. elegans VP596 Pgst-4::GFP/RFP ratio, acrylamide-induced, 24 h | inhibition, % at 21.8 µM | 0.49% of 360,000 active | AID 624304;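 active means interference check ratio from 0.5 to 1.5 plus GFP to RFP signal ratio inhibition reaching or exceeding a fixed threshold, cut at about 30% in these data, passing the limit was not always enough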
MT1-MMP act inh: inhibitors of human MT1-MMP activation. P50281. HT1080 RFP-PRO-GFP cells, GFP/RFP ratio fluorescence, overnight; percent of plate control window, DMSO zero. GFP/RFP ratio change, % at 20 µM. 0.061% of 360,000 active. AID 651647;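 active means GFP/RFP ratio change of at least 30% with cell ATP level not reduced by more than half and red fluorescence within 50% of control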
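Material – HT1080 RFP-PRO-GFP cells · Control set – DMSO wells and RFP-L50D-GFP cells · Incubation – overnight cell settling, then overnight compound exposure, 37 °C, 5% CO2 · Compound dosing – single-point 20 µM compound, 1% DMSO · Read-out – GFP/RFP fluorescence ratio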
FAS-TE inh: inhibitors of human fatty acid synthase thioesterase domain; P49327; recombinant FAS-TE, OMFH fluorogenic substrate, fluorescence endpoint; inhibition, % at 15 µM; 0.67% of 360,000 active;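 active means compounds whose normalised, plate-corrected inhibition of enzyme fluorescence in the single-dose primary screen is 50% or more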;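 further: 0% = DMSO with enzyme and 100% = substrate without enzyme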
iPSC survival up: hiPSC single-cell survival enhancement | ATPlite luminescence; 100% = ROCK inhibitor wells, 0% = DMSO | survival enhancement, % at 20 µM | 0.044% of 360,000 active; in the data active means survival enhancement above about 18%;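 further: cells exposed to compounds for 16 hours before the ATP read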
DAGLB inhibitor: blocks human DAGLB lipase activity | Q8NCG7 | HEK293T DAGLB membrane lysate, EnzChek fluorogenic substrate | inhibition, % at 5.17 µM | 0.059% of 340,000 active; in the data active means inhibition above about 34%;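 further: 0% = enzyme with vehicle and 100% = wells lacking enzyme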
Target sequence (Q8NCG7 whole entry, looked up): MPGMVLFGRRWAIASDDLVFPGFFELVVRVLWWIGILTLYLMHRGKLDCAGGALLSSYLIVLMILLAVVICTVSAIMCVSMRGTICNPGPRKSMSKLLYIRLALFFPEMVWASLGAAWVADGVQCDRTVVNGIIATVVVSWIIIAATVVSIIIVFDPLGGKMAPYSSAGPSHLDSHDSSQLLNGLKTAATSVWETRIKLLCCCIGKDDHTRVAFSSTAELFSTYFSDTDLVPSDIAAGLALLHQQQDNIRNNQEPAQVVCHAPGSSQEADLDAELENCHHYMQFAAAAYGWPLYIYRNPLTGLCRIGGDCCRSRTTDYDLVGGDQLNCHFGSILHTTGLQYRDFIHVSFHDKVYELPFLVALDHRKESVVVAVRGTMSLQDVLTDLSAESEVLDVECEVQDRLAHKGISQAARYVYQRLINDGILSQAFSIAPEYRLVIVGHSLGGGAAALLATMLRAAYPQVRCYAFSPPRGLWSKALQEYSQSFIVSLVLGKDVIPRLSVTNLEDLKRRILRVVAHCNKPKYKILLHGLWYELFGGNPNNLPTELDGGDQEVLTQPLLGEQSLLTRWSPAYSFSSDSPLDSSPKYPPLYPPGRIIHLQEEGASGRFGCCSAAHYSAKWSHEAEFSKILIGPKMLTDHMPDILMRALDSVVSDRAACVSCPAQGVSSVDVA
FAS-TE conf: FAS thioesterase (human) inhibition, confirmation; shares compounds with FAS-TE inh; recombinant FAS-TE, OMFH fluorogenic substrate, fluorescence; inhibition, % at 15 µM; 45% of 2,300 active;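 active means compounds inhibiting the enzyme by at least 50% at 15 µM in any one of the replicates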;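 further: 0% = enzyme with DMSO only and 100% = wells lacking enzyme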
Starred values were filed as active, the others as inactive; nt = not tested or not shown.

SMILES	SKN-1 block	MT1-MMP act inh	FAS-TE inh	iPSC survival up	DAGLB inhibitor	FAS-TE conf
CC(C)(C)C1CCN2CCC[C@](c3ccccc3)(C1)C2OCCCO (some centres undefined)	10	5	-4	-1	nt	nt
CC(C)(C)n1ncc2c(=O)n(Cc3cc(F)c(Cl)cc3Cl)cnc21	-4	2	52*	-3	-2	35
CCOC1=C2[C@H](c3ccccc3)N(S(=O)(=O)c3ccc(C)cc3)C(C(C)(C)C)[C@H]2n2c(=O)n(-c3ccccc3)c(=O)n2C1 (some centres undefined)	9	1	89*	-2	nt	28
Cc1c(C(=O)NCc2ccccc2)sc(=O)n1Cc1ccccc1F	-12	0	0	0	nt	nt
CCOC(=O)N1CCN(C(=O)C[C@@H]2C[C@@]3(C(=O)OC)CCCCC=C3N(CCc3ccc(OC)c(OC)c3)C2=O)CC1	3	5	nt	nt	nt	nt
CCCc1cc(C(=O)Nc2cccc([N+](=O)[O-])c2)cs1	4	2	52*	0	-6	41*
CC(CCc1ccco1)NC(=O)c1cccc2c1C(=O)N(C1CCCCC1)C2 (centres undefined)	9	-12	63*	-1	-12	9
COc1ccc(S(=O)(=O)N2CCCCC2)cc1NC(=O)c1cccc(S(=O)(=O)N2CC(C)OC(C)C2)c1 (centres undefined)	-3	-2	65*	0	0	36
N=c1oc2ccc3ccccc3c2cc1-c1nc(-c2ccccc2)cs1	7	-4	5	-1	-6	nt
CCN(c1ccccc1)S(=O)(=O)c1ccc(NC(=O)c2nc(S(C)(=O)=O)ncc2Cl)cc1	-2	-6	58*	9	2	61*
CCCC(C)c1nnc(NC(=O)c2cc(C(=O)OC)cc([N+](=O)[O-])c2)s1 (centres undefined)	2	4	55*	1	3	58*
Cc1nn(Cc2ccc([N+](=O)[O-])cc2)c(=O)n1N(C)c1ncc(C(F)(F)F)cc1Cl	26	-2	79*	4	-1	65*
Cc1c([N+](=O)[O-])cc(C(=O)Nc2ccc(Cc3ccncc3)cc2)cc1[N+](=O)[O-]	9	-2	63*	-2	3	51*
CCCNC(=O)c1cc(C2CCCCN2C(=O)CCCc2ccccc2)on1 (centres undefined)	12	-3	-6	0	nt	nt
COc1ccc(C(=O)NC(C)CCc2ccccc2)cc1[N+](=O)[O-] (centres undefined)	14	3	51*	0	-3	52*
C[C@]12C(=O)N(c3ccccc3)C(=O)N1[C@@H]1c3ccccc3OC[C@@H]1[C@H]2c1ccccc1	7	-4	20	3	-10	nt
CC1(C(=O)N2CCCCC2)CCN1C(=O)Cc1ccc(-c2ccccc2)cc1 (centres undefined)	16	3	-4	0	nt	nt
O=C(CSc1ncnc2c1cnn2-c1ccccc1)NC1CCS(=O)(=O)C1 (centres undefined)	5	0	64*	0	2	72*
O=C(/C=C/c1cccc([N+](=O)[O-])c1)N1CCN(c2ccc(F)cc2)CC1	2	6	80*	0	1	81*
COc1ccc(C(=O)COC(=O)c2cc([N+](=O)[O-])ccc2N2CCOCC2)c(OC)c1	-16	-1	75*	1	-4	75*
CCC(=O)Nc1ccc(C(=O)COC(=O)C(CCSC)NC(=O)COc2ccccc2)cc1 (centres undefined)	-1	-4	2	1	1	nt
CCOC(=O)N=Nc1c2ccccc2c2nc3no[nH]c3nc12	-4	-9	87*	-1	nt	43*
COc1ccccc1NS(=O)(=O)c1cc(NC(=O)c2ccc3ccccc3n2)ccc1Cl	12	-1	65*	8	-1	24
C=CCNc1nc(NCc2ccc(N(C)C)cc2)c2sc(-c3ccccc3)cc2n1	-2	0	-19	-2	nt	nt
